# How the values were obtained:
# Type in all cases: functional
# [1] = test system: Escherichia coli; test: Antibacterial activity against extended-spectrum beta-lactamase producing Escherichia coli isolate 212648 after 18 hrs by CLSI broth microdilution method; conditions: isolate 212648, 18 h
# [2] = test system: Escherichia coli; test: Selectivity index, ratio of MIC for against extended-spectrum beta-lactamase producing Escherichia coli isolate 208687 to MIC for extended-spectrum beta-lactamase producing Escherichia coli isolate 208687 in presence of BPL
# [3] = test system: Escherichia coli; test: Antibacterial activity against Escherichia coli isolate 210737 after 18 hrs by CLSI broth microdilution method; conditions: isolate 210737, 18 h
# [4] = test system: Escherichia coli; test: Antibacterial activity against extended-spectrum beta-lactamase producing Escherichia coli isolate 208687 after 18 hrs by CLSI broth microdilution method; conditions: isolate 208687, 18 h
# [5] = test system: Escherichia coli; test: Antibacterial activity against extended-spectrum beta-lactamase producing Escherichia coli isolate 208687 after 18 hrs in presence of BPL by CLSI broth microdilution method; conditions: isolate 208687, 18 h
# Summary of the method: (§1)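 CLSI broth microdilution against clinical isolates (ESBL E. coli, KPC-2 MDR K. pneumoniae, IMP-4 MDR P. aeruginosa; five per species). Iron limitation: Mueller-Hinton broth supplemented with 16 mg/liter 2,2'-bipyridyl to complex iron and induce iron uptake systems. Read-out: MIC.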
# [6] = test system: Escherichia coli; test: Antibacterial activity against Escherichia coli isolate 210737 after 18 hrs in presence of BPL by CLSI broth microdilution method; conditions: isolate 210737, 18 h; summary of the method: as §1
# [7] = test system: Escherichia coli; test: Selectivity index, ratio of MIC for against Escherichia coli isolate 210737 to MIC for Escherichia coli isolate 210737 in presence of BPL
# [8] = test system: Escherichia coli; test: Antibacterial activity against extended-spectrum beta-lactamase producing Escherichia coli isolate 212648 after 18 hrs in presence of BPL by CLSI broth microdilution method; conditions: isolate 212648, 18 h; summary of the method: as §1
# [9] = test system: Escherichia coli; test: Selectivity index, ratio of MIC for against extended-spectrum beta-lactamase producing Escherichia coli isolate 212648 to MIC for extended-spectrum beta-lactamase producing Escherichia coli isolate 212648 in presence of BPL
# [10] = test system: Escherichia coli; test: Antibacterial activity against extended-spectrum beta-lactamase producing Escherichia coli isolate 209285 after 18 hrs by CLSI broth microdilution method; conditions: isolate 209285, 18 h
# [11] = test system: Escherichia coli; test: Antibacterial activity against extended-spectrum beta-lactamase producing Escherichia coli isolate 209285 after 18 hrs in presence of BPL by CLSI broth microdilution method; conditions: isolate 209285, 18 h; summary of the method: as §1
# [12] = test system: Escherichia coli; test: Selectivity index, ratio of MIC for against extended-spectrum beta-lactamase producing Escherichia coli isolate 209285 to MIC for extended-spectrum beta-lactamase producing Escherichia coli isolate 209285 in presence of BPL
# [13] = test system: Escherichia coli; test: Antibacterial activity against extended-spectrum beta-lactamase producing Escherichia coli isolate 106342 after 18 hrs by CLSI broth microdilution method; conditions: isolate 106342, 18 h
# [14] = test system: Escherichia coli; test: Antibacterial activity against extended-spectrum beta-lactamase producing Escherichia coli isolate 106342 after 18 hrs in presence of BPL by CLSI broth microdilution method; conditions: isolate 106342, 18 h; summary of the method: as §1
# [15] = test system: Escherichia coli; test: Selectivity index, ratio of MIC for against extended-spectrum beta-lactamase producing Escherichia coli isolate 106342 to MIC for extended-spectrum beta-lactamase producing Escherichia coli isolate 106342 in presence of BPL
# [16] = test system: Klebsiella pneumoniae; test: Antibacterial activity against KPC-2 producing Klebsiella pneumoniae isolate 212423 after 18 hrs by CLSI broth microdilution method; conditions: isolate 212423, 18 h
# [17] = test system: Klebsiella pneumoniae; test: Antibacterial activity against KPC-2 producing Klebsiella pneumoniae isolate 212423 after 18 hrs in presence of BPL by CLSI broth microdilution method; conditions: isolate 212423, 18 h; summary of the method: as §1
# [18] = test system: Klebsiella pneumoniae; test: Selectivity index, ratio of MIC for against KPC-2 producing Klebsiella pneumoniae isolate 212423 to MIC for against KPC-2 producing Klebsiella pneumoniae isolate 212423 in presence of BPL
# [19] = test system: Klebsiella pneumoniae; test: Antibacterial activity against KPC-2 producing Klebsiella pneumoniae isolate 209632 after 18 hrs by CLSI broth microdilution method; conditions: isolate 209632, 18 h
# [20] = test system: Klebsiella pneumoniae; test: Antibacterial activity against KPC-2 producing Klebsiella pneumoniae isolate 209632 after 18 hrs in presence of BPL by CLSI broth microdilution method; conditions: isolate 209632, 18 h; summary of the method: as §1
# [21] = test system: Klebsiella pneumoniae; test: Selectivity index, ratio of MIC for against KPC-2 producing Klebsiella pneumoniae isolate 209632 to MIC for against KPC-2 producing Klebsiella pneumoniae isolate 209632 in presence of BPL
# [22] = test system: Klebsiella pneumoniae; test: Antibacterial activity against KPC-2 producing Klebsiella pneumoniae isolate 209735 after 18 hrs by CLSI broth microdilution method; conditions: isolate 209735, 18 h
# [23] = test system: Klebsiella pneumoniae; test: Antibacterial activity against KPC-2 producing Klebsiella pneumoniae isolate 209735 after 18 hrs in presence of BPL by CLSI broth microdilution method; conditions: isolate 209735, 18 h; summary of the method: as §1
# [24] = test system: Klebsiella pneumoniae; test: Selectivity index, ratio of MIC for against KPC-2 producing Klebsiella pneumoniae isolate 209735 to MIC for against KPC-2 producing Klebsiella pneumoniae isolate 209735 in presence of BPL
# [25] = test system: Klebsiella pneumoniae; test: Antibacterial activity against KPC-2 producing Klebsiella pneumoniae isolate 212232 after 18 hrs by CLSI broth microdilution method; conditions: isolate 212232, 18 h
# [26] = test system: Klebsiella pneumoniae; test: Antibacterial activity against KPC-2 producing Klebsiella pneumoniae isolate 212232 after 18 hrs in presence of BPL by CLSI broth microdilution method; conditions: isolate 212232, 18 h; summary of the method: as §1
# [27] = test system: Klebsiella pneumoniae; test: Selectivity index, ratio of MIC for against KPC-2 producing Klebsiella pneumoniae isolate 212232 to MIC for against KPC-2 producing Klebsiella pneumoniae isolate 212232 in presence of BPL
# [28] = test system: Klebsiella pneumoniae; test: Antibacterial activity against KPC-2 producing Klebsiella pneumoniae isolate 212229 after 18 hrs by CLSI broth microdilution method; conditions: isolate 212229, 18 h
# [29] = test system: Klebsiella pneumoniae; test: Antibacterial activity against KPC-2 producing Klebsiella pneumoniae isolate 212229 after 18 hrs in presence of BPL by CLSI broth microdilution method; conditions: isolate 212229, 18 h; summary of the method: as §1
# [30] = test system: Klebsiella pneumoniae; test: Selectivity index, ratio of MIC for against KPC-2 producing Klebsiella pneumoniae isolate 212229 to MIC for against KPC-2 producing Klebsiella pneumoniae isolate 212229 in presence of BPL
# [31] = test system: Pseudomonas aeruginosa; test: Antibacterial activity against IMP-4 producing Pseudomonas aeruginosa isolate 212886 after 18 hrs by CLSI broth microdilution method; conditions: isolate 212886, 18 h
# [32] = test system: Pseudomonas aeruginosa; test: Antibacterial activity against IMP-4 producing Pseudomonas aeruginosa isolate 212886 after 18 hrs in presence of BPL by CLSI broth microdilution method; conditions: isolate 212886, 18 h; summary of the method: as §1
# [33] = test system: Pseudomonas aeruginosa; test: Antibacterial activity against IMP-4 producing Pseudomonas aeruginosa isolate 209471 after 18 hrs by CLSI broth microdilution method; conditions: isolate 209471, 18 h
# [34] = test system: Pseudomonas aeruginosa; test: Antibacterial activity against IMP-4 producing Pseudomonas aeruginosa isolate 209471 after 18 hrs in presence of BPL by CLSI broth microdilution method; conditions: isolate 209471, 18 h; summary of the method: as §1
# [35] = test system: Pseudomonas aeruginosa; test: Antibacterial activity against IMP-4 producing Pseudomonas aeruginosa isolate 208247 after 18 hrs by CLSI broth microdilution method; conditions: isolate 208247, 18 h
# [36] = test system: Pseudomonas aeruginosa; test: Antibacterial activity against IMP-4 producing Pseudomonas aeruginosa isolate 208247 after 18 hrs in presence of BPL by CLSI broth microdilution method; conditions: isolate 208247, 18 h; summary of the method: as §1
# [37] = test system: Pseudomonas aeruginosa; test: Antibacterial activity against IMP-4 producing Pseudomonas aeruginosa isolate 209321 after 18 hrs by CLSI broth microdilution method; conditions: isolate 209321, 18 h
# [38] = test system: Pseudomonas aeruginosa; test: Antibacterial activity against IMP-4 producing Pseudomonas aeruginosa isolate 209321 after 18 hrs in presence of BPL by CLSI broth microdilution method; conditions: isolate 209321, 18 h; summary of the method: as §1
# [39] = test system: Pseudomonas aeruginosa; test: Selectivity index, ratio of MIC for against IMP-4 producing Pseudomonas aeruginosa isolate 209321 to MIC for against IMP-4 producing Pseudomonas aeruginosa isolate 209321 in presence of BPL
# [40] = test system: Pseudomonas aeruginosa; test: Antibacterial activity against IMP-4 producing Pseudomonas aeruginosa isolate 207272 after 18 hrs by CLSI broth microdilution method; conditions: isolate 207272, 18 h
# [41] = test system: Pseudomonas aeruginosa; test: Antibacterial activity against IMP-4 producing Pseudomonas aeruginosa isolate 207272 after 18 hrs in presence of BPL by CLSI broth microdilution method; conditions: isolate 207272, 18 h; summary of the method: as §1
smiles,measurement,setting,value
CC(C)C(O/N=C(\C(=O)NC1C(=O)N(S(=O)(=O)O)C12CCCCC2)c1csc(N)n1)c1cc(=O)c(O)cn1O (stereo unspecified),MIC,[1],> 64 µg/mL
same,Selectivity Index,[2],8
same,MIC,[3],16 µg/mL
same,MIC,[4],32 µg/mL
same,MIC,[5],4 µg/mL
same,MIC,[6],8 µg/mL
same,Selectivity Index,[7],2
same,MIC,[8],> 64 µg/mL
same,Selectivity Index,[9],2 - 8
same,MIC,[10],64 µg/mL
same,MIC,[11],8 µg/mL
same,Selectivity Index,[12],8
same,MIC,[13],32 µg/mL
same,MIC,[14],16 µg/mL
same,Selectivity Index,[15],2
same,MIC,[16],8 µg/mL
same,MIC,[17],4 µg/mL
same,Selectivity Index,[18],2
same,MIC,[19],8 µg/mL
same,MIC,[20],4 µg/mL
same,Selectivity Index,[21],2
same,MIC,[22],16 µg/mL
same,MIC,[23],4 µg/mL
same,Selectivity Index,[24],4
same,MIC,[25],16 µg/mL
same,MIC,[26],1 µg/mL
same,Selectivity Index,[27],16
same,MIC,[28],8 µg/mL
same,MIC,[29],4 µg/mL
same,Selectivity Index,[30],2
same,MIC,[31],> 64 µg/mL
same,MIC,[32],> 64 µg/mL
same,MIC,[33],> 64 µg/mL
same,MIC,[34],> 64 µg/mL
same,MIC,[35],> 64 µg/mL
same,MIC,[36],64 µg/mL
same,MIC,[37],64 µg/mL
same,MIC,[38],64 µg/mL
same,Selectivity Index,[39],1
same,MIC,[40],> 64 µg/mL
same,MIC,[41],> 64 µg/mL

# — ChEMBL document CHEMBL4152188, “Design, synthesis and biological evaluation of C(4) substituted monobactams as antibacterial agents against multidrug-resistant Gram-negative bacteria” (Eur J Med Chem, 2018)
